# Assay results: ChEMBL document CHEMBL3091283, “Selective cannabinoid receptor type 2 (CB2) agonists: optimization of a series of purines leading to the identification of a clinical candidate for the treatment of osteoarthritic pain” (J Med Chem, 2013)
# What was measured:
# [1] = AUC in Sprague-Dawley rat at 3 mg/kg, po; type: ADME, organism-based; design: dose 3 mg/kg, route oral; conditions: plasma
# [2] = Cmax in Beagle dog at 1 mg/kg, iv and 3 mg/kg, po; type: ADME, organism-based, Canis lupus familiaris; conditions: in vivo
# Summary of the method: (§1)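 Male beagle dogs given 1 mg/kg iv and 3 mg/kg po. Plasma PK parameters derived: clearance, volume of distribution, oral half-life, AUC, Cmax and oral bioavailability.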
# [3] = Volume of distribution in Sprague-Dawley rat at 1 mg/kg, iv; type: ADME, organism-based; design: dose 1 mg/kg, route intravenous; conditions: in vivo
# Summary of the method: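 Male Sprague–Dawley rats were given 1 mg/kg iv. Clearance and volume of distribution were derived from plasma pharmacokinetics.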
# [4] = Volume of distribution in Beagle dog at 1 mg/kg, iv and 3 mg/kg, po; type: ADME, organism-based, Canis lupus familiaris; conditions: in vivo; summary of the method: as §1
# [5] = system: MDR1; assay: MDR1-mediated transport in MDCK cells assessed as permeability from basolateral to apical side at 5 uM; type: ADME, cell-based, Canis lupus familiaris; conditions: dog, read-out: permeability
# Summary of the method: (§2)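 Transport measured across MDCK-MDR1 monolayers at 5 μM, with and without inhibitor. A→B and B→A fluxes recorded in cm/s × 10−6; efflux ratio taken as B→A over A→B.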
# [6] = Oral bioavailability in Sprague-Dawley rat at 1 mg/kg; type: ADME, organism-based; conditions: in vivo
# Summary of the method: (§3)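 Male Sprague-Dawley rats dosed 1 mg/kg iv and 1 mg/kg po. Clearance, volume of distribution, oral half-life, AUC, Cmax and bioavailability calculated from plasma levels.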
# [7] = AUC in Sprague-Dawley rat at 1 mg/kg, iv and 1 mg/kg, po; type: ADME, organism-based; conditions: plasma; summary of the method: as §3
# [8] = system: MDR1; assay: MDR1-mediated transport in MDCK cells assessed as permeability from apical to basolateral side at 5 uM; type: ADME, cell-based, Canis lupus familiaris; conditions: dog, read-out: permeability; summary of the method: as §2
# [9] = Cmax in Sprague-Dawley rat at 1 mg/kg, iv and 1 mg/kg, po; type: ADME, organism-based; conditions: in vivo; summary of the method: as §3
# [10] = AUC in Beagle dog at 1 mg/kg, iv and 3 mg/kg, po; type: ADME, organism-based, Canis lupus familiaris; conditions: plasma; summary of the method: as §1
# [11] = Oral bioavailability in Beagle dog at 3 mg/kg; type: ADME, organism-based, Canis lupus familiaris; conditions: in vivo; summary of the method: as §1
# [12] = Aqueous solubility in simulated GI fluid at pH 6.8; type: physicochemical
# [13] = Lipophilicity, log P of the compound; type: physicochemical; conditions: octanol/water
# [14] = Ratio of drug level in brain to plasma in rat; type: ADME; conditions: read-out: BPR
smiles,measurement,setting,value
COCCn1c(-c2ccccc2Cl)nc2c(N3CCN(CCF)CC3)nc(C)nc21.Cl,AUC,[1],< 0.05 µg·h/mL
Cc1nc(N2CCN(C)CC2)c2nc(-c3ccccc3Cl)n(CCS(C)(=O)=O)c2n1.Cl,Cmax,[2],0.062 µg/mL
same,Vd,[3],1.9 L/kg
same,Vd,[4],9.2 L/kg
same,Papp B→A at 5 µM,[5],430 nm/s
same,bioavailability,[6],43%
same,AUC,[7],0.312 µg·h/mL
same,Papp A→B at 5 µM,[8],420 nm/s
same,Cmax,[9],0.076 µg/mL
same,AUC,[10],0.286 µg·h/mL
same,bioavailability,[11],60%
same,solubility,[12],> 100 µM
Cc1nc(N2CCN(C)CC2)c2nc(-c3ccccc3Cl)n([C@@H]3CCOC3)c2n1,logP,[13],3.2
CCN1CCN(c2nc(C)nc3c2nc(-c2ccccc2Cl)n3CC2CCOCC2)CC1.Cl,Vd,[3],5 L/kg
same,bioavailability,[6],27%
same,logP,[13],3.4
Cc1nc(N2CCN(C)CC2)c2nc(-c3ccccc3Cl)n(C3CCOCC3)c2n1.Cl,Cmax,[2],0.352 µg/mL
same,Vd,[3],6 L/kg
same,Vd,[4],5.5 L/kg
same,Papp B→A at 5 µM,[5],31 nm/s
same,bioavailability,[6],67%
same,logP,[13],3.1
same,Kp,[14],0.9
same,AUC,[7],0.265 µg·h/mL
same,Papp A→B at 5 µM,[8],31 nm/s
same,Cmax,[9],0.06 µg/mL
same,AUC,[10],1.94 µg·h/mL
same,bioavailability,[11],76%
same,solubility,[12],> 100 µM
CCN1CCN(c2nc(C)nc3c2nc(-c2ccccc2Cl)n3C)CC1.Cl,solubility,[12],> 100 µM
CCN1CCN(c2nc(C)nc3[nH]c(-c4ccccc4Cl)nc23)CC1,logP,[13],3.7
CCN1CCN(c2nc(C)nc3c2nc(-c2ccccc2Cl)n3CCOC)CC1.Cl,AUC,[1],< 0.05 µg·h/mL
